Holding throughout (type): cell-based
The target in experiment [1] is T1, P2X purinoceptor 7 (Homo sapiens) (UniProt Q99572).
T1 sequence (whole entry): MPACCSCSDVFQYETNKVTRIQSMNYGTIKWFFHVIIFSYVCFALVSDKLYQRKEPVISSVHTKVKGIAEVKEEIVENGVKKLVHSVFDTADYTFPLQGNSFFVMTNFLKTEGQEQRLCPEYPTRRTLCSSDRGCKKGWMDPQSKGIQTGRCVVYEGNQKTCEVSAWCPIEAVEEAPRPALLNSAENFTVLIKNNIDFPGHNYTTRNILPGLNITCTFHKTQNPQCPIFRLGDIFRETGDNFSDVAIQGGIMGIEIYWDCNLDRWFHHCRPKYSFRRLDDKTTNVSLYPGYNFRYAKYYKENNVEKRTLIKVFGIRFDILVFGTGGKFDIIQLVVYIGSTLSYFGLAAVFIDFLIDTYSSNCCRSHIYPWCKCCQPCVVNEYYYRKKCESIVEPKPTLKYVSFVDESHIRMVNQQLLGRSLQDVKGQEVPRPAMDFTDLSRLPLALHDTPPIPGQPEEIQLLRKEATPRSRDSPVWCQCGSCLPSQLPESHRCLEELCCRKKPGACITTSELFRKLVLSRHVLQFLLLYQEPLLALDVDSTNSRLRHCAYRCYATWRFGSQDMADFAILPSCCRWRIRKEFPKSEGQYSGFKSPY
The experiment in a line: Antagonist activity at human P2X7 receptor expressed in Xenopus laevis oocytes assessed as reduction in ATP-induced channel currents at 100 uM by TEVC electrophysiology assay relative to control. Conditions: Oocyte, filed as antagonist. In short, it runs like this:
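Oocytes injected with 50 nL His-tagged hP2X7 cRNA (0.5 mg/mL), kept 1–2 days at 16–18 °C. Recorded in low divalent-cation solution (90 mM NaCl, 0.5 mM CaCl₂, 5 mM HEPES) at −70 mV. ATP 300 μM for 2 s after 3 min static compound incubation. Current normalized to control amplitude. Triplicates from three oocytes, two frogs.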

For experiment [2], the target named is T2, P2X purinoceptor 7 (Rattus norvegicus) (UniProt Q64663).
T2 sequence (whole entry): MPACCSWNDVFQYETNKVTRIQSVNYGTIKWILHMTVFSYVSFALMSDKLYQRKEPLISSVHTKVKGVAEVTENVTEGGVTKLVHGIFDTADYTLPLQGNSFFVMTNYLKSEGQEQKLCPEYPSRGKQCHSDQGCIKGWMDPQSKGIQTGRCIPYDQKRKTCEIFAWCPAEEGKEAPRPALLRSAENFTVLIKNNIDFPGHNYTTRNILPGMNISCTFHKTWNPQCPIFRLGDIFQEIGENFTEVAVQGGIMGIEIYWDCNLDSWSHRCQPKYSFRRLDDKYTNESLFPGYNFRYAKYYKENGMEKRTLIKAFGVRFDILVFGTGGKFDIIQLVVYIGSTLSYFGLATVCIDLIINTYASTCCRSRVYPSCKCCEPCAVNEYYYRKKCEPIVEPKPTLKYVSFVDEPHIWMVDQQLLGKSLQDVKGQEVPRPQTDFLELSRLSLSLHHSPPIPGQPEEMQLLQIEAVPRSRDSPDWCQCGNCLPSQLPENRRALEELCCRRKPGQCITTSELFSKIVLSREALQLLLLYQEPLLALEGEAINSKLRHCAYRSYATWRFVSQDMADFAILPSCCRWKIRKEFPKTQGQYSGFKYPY
In words: Antagonist activity at rat P2X7 receptor expressed in Xenopus laevis oocytes assessed as reduction in ATP-induced channel currents at 100 uM by TEVC electrophysiology assay relative to control. Conditions: Oocyte, filed as antagonist. The method in brief:
(§1)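 Two-electrode voltage clamp at −70 mV in low divalent-cation solution, oocytes incubated 1–2 days at 16–18 °C after 50 nL cRNA injection: rP2X1 and rP2X4 at 0.5 mg/mL, rP2X2 0.1 mg/mL, rP2X7 25 μg/mL. ATP 10 μM for rP2X1 and rP2X2, 30 μM for rP2X4 and rP2X7. Compound applied 3 min without perfusion. Currents normalized to control; three oocytes from two frogs.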

Experiment [3] has as its target T3, P2X purinoceptor 4 (Rattus norvegicus) (UniProt P51577).
T3 sequence (whole entry): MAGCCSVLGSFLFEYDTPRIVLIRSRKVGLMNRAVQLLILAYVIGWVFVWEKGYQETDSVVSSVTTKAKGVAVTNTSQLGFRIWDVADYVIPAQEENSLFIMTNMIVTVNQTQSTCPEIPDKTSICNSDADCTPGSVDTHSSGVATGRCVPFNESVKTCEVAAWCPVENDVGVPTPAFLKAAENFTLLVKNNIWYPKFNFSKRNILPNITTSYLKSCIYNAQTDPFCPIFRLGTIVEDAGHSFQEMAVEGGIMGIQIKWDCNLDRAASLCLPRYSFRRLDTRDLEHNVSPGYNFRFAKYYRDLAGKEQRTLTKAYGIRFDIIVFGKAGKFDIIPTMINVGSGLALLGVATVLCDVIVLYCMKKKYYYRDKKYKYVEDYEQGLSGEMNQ
The experiment in a line: Antagonist activity at rat P2X4 receptor expressed in Xenopus laevis oocytes assessed as reduction in ATP-induced channel currents at 100 uM by TEVC electrophysiology assay relative to control. To be noted: Oocyte. The method in brief:
as §1

Activity calls are given as the source filed them. No cut-off for these calls is given here.

This passage reports inhibition results from ChEMBL document CHEMBL4706687, “Synthesis and Pharmacological Evaluation of Novel Non-nucleotide Purine Derivatives as P2X7 Antagonists for the Treatment of Neuroinflammation” (J Med Chem, 2021).

A word on the inhibition: it is the percentage by which the read-out fell short of the control. For the compound `O=C(Cn1cnc2c(Cl)ncnc21)c1ccc(Cl)cc1Cl`, the inhibition in experiment [1] is 47%. Also, the inhibition result in experiment [2] is “Active”. Further, the inhibition entry in experiment [3] was “inactive”.
